Measured values reported in ChEMBL document CHEMBL1138144 (J Med Chem, 2006).

Tests used:
[1] = biological target: T1, Sodium-dependent noradrenaline transporter (Homo sapiens, UniProt P23975); test: Displacement of [125I]RTI-55 from human NET expressed in HEK293 cells; format: cell-based
[2] = biological target: T2, Sodium-dependent serotonin transporter (Homo sapiens, UniProt P31645); test: Displacement of [125I]RTI-55 from human SERT expressed in HEK293 cells; format: cell-based
In short: (§1)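 Membranes from HEK293 cells expressing hDAT or hSERT, grown to 80% confluence, lysed in 2 mM HEPES/1 mM EDTA, spun and resuspended in 0.32 M sucrose. About 10–15 µg protein preincubated 10 min with compound in Krebs-HEPES pH 7.4 (0.1% DMSO final). Filtered on GF/C. Non-specific binding: 5 µM mazindol (DAT) or 5 µM imipramine (SERT). Duplicates, 2–3 experiments, IC50 converted to Ki by Cheng-Prusoff.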

[3] = biological target: T2, Sodium-dependent serotonin transporter; test: Inhibition of [3H] serotonin uptake into human SERT expressed in HEK293 cells; format: functional, cell-based
In short: (§2)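 Confluent HEK293 cells expressing hDAT or hSERT, scraped into Krebs-HEPES. Preincubated 10 min at 25°C with compound (0.1% DMSO final). Uptake started with [3H]dopamine or [3H]serotonin (20 nM final) and stopped after 10 min by filtration on PEI-soaked GF/C filters. Non-specific uptake: 5 µM mazindol (DAT) or 5 µM imipramine (SERT). IC50 from triplicate 6-concentration curves, 2–3 independent determinations.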

[4] = biological target: T3, Sodium-dependent dopamine transporter (Homo sapiens, UniProt Q01959); test: Inhibition of [3H] dopamine uptake into human DAT expressed in HEK293 cells; format: functional, cell-based; in short: as §2
T3 sequence (Q01959 whole entry): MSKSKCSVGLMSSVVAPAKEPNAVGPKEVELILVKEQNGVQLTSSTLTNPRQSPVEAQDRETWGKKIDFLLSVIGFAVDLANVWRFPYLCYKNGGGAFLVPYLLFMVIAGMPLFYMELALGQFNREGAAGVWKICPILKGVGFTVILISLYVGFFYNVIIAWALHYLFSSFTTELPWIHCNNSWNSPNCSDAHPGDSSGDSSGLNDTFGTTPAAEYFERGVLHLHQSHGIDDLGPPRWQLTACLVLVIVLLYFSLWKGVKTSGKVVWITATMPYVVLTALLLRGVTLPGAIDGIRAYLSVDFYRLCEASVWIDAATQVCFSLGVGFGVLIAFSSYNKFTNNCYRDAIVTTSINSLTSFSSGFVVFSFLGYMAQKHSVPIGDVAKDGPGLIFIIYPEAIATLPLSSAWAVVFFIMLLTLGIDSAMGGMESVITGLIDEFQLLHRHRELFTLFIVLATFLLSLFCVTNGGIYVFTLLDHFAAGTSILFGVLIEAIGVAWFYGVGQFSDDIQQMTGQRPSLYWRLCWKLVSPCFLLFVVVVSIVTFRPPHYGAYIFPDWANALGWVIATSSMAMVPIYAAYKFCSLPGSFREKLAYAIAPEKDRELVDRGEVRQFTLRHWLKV

[5] = biological target: T3, Sodium-dependent dopamine transporter; test: Displacement of [125I]RTI-55 from human DAT expressed in HEK293 cells; format: cell-based; in short: as §1
[6] = biological target: T1, Sodium-dependent noradrenaline transporter; test: Inhibition of [3H] norepinephrine uptake into human NET expressed in HEK293 cells; format: functional, cell-based
D(2) dopamine receptor = D(2) dopamine receptor (Homo sapiens, UniProt P14416); test: Inhibitory activity against dopamine D2
Sequence of D(2) dopamine receptor (P14416 whole entry): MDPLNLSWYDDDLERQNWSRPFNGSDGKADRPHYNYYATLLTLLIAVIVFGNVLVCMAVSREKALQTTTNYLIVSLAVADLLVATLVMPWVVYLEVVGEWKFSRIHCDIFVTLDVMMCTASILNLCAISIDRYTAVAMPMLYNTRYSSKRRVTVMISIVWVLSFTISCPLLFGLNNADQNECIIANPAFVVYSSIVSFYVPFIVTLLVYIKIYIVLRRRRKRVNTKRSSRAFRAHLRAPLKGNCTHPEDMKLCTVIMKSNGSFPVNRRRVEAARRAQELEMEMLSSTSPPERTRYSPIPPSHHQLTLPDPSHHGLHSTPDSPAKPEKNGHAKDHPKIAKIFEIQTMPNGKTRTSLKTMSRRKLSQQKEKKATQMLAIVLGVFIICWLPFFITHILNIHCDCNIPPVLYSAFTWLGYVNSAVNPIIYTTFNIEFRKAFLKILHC

[7] = biological target: 5-hydroxytryptamine receptor 1B (Homo sapiens, UniProt P28222); test: Inhibitory activity against 5HT1B
Sequence of 5-hydroxytryptamine receptor 1B (P28222 whole entry): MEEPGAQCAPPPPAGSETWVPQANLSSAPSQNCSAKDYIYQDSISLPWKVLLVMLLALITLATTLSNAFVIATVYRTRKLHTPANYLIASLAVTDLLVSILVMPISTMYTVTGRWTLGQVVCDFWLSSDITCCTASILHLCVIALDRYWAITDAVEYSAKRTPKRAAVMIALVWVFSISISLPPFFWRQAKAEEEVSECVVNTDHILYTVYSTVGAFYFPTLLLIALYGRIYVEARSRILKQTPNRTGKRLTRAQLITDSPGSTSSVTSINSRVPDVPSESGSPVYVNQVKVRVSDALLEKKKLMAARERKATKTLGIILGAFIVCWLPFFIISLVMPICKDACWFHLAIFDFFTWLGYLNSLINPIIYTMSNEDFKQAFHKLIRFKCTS

D(1A) dopamine receptor = D(1A) dopamine receptor (Homo sapiens, UniProt P21728); test: Inhibitory activity against dopamine D1
Sequence of D(1A) dopamine receptor (P21728 whole entry): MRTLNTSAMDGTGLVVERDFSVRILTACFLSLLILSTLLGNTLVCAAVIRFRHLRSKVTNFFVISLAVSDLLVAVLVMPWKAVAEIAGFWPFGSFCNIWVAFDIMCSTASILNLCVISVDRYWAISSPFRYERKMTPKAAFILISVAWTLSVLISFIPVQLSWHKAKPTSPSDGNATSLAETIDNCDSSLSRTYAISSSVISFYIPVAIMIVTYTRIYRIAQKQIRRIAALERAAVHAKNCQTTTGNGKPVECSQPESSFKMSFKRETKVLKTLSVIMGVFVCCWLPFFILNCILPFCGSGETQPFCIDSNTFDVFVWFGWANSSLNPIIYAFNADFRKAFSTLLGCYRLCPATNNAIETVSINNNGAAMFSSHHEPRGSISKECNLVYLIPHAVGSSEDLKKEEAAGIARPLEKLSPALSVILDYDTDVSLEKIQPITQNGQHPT

D(3) dopamine receptor = D(3) dopamine receptor (Homo sapiens, UniProt P35462); test: Inhibitory activity against dopamine D3
Sequence of D(3) dopamine receptor (P35462 whole entry): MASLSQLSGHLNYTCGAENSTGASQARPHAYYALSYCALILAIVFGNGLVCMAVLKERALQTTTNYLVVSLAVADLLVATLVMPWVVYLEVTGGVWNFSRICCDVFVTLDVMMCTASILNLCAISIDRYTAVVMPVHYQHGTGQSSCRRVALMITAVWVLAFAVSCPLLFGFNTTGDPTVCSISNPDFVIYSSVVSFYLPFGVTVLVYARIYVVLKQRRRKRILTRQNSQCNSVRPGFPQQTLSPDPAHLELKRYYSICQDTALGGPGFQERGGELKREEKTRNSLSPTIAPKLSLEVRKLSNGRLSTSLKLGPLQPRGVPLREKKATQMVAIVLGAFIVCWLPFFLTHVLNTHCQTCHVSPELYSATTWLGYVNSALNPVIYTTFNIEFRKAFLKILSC

[8] = biological target: T4, 5-hydroxytryptamine receptor 1A (Homo sapiens, UniProt P08908); test: Inhibitory activity against 5HT1A
T4 sequence (P08908 whole entry): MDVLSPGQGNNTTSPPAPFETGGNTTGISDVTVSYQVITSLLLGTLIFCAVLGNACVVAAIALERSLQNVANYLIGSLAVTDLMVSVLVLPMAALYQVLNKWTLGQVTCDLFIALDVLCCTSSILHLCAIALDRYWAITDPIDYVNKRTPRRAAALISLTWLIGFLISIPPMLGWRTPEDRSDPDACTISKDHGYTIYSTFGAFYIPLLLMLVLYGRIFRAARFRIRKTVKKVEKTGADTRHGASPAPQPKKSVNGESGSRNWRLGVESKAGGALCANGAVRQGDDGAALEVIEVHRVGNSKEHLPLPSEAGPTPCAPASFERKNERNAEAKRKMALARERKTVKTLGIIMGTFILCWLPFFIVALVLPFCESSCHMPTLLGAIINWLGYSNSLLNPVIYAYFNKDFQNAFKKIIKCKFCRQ

[9] = biological target: T5, 5-hydroxytryptamine receptor 2C (Homo sapiens, UniProt P28335); test: Inhibitory activity against 5HT1C
T5 sequence (P28335 whole entry): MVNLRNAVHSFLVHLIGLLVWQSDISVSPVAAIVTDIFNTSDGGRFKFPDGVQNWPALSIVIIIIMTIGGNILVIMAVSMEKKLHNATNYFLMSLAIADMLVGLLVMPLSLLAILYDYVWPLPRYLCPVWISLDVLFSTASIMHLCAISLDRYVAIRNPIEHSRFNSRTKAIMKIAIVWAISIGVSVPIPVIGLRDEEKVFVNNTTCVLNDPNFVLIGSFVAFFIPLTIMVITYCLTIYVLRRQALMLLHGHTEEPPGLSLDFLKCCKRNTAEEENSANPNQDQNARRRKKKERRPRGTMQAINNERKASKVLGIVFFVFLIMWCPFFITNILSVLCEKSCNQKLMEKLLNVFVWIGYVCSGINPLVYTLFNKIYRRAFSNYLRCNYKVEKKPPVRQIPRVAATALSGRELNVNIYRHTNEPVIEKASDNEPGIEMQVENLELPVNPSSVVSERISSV

T2 sequence (P31645 whole entry): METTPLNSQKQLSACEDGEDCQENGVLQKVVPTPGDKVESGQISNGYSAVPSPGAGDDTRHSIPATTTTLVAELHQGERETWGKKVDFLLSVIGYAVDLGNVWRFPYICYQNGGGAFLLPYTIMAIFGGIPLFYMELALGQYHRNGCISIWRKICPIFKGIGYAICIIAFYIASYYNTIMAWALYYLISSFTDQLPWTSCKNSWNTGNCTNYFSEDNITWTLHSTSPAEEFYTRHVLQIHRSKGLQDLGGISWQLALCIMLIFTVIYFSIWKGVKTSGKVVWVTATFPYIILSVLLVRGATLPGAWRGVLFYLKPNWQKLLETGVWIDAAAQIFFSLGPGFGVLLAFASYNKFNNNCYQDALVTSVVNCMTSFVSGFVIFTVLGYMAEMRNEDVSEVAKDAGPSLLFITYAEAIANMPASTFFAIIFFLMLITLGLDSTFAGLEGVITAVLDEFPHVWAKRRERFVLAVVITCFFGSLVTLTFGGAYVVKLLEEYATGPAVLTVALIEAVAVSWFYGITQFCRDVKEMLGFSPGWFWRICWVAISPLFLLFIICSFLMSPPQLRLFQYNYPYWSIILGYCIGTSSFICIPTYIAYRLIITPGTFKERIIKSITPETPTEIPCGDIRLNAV
T1 sequence (P23975 whole entry): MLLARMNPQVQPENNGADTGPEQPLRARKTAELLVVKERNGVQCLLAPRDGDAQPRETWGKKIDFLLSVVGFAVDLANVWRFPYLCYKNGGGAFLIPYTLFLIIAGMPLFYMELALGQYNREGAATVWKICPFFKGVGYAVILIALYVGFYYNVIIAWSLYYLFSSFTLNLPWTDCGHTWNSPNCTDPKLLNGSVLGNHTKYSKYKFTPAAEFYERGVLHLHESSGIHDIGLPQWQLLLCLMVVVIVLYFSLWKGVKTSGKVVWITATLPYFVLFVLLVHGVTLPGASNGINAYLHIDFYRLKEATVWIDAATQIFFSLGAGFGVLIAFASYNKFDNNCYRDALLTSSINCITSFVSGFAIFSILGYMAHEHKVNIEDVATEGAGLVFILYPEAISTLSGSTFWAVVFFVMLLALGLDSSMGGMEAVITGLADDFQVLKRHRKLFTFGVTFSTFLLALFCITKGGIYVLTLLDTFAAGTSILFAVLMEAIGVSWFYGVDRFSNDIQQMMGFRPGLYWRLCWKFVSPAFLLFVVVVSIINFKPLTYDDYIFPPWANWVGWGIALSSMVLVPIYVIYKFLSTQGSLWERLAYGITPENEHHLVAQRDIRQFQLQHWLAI

Row | SMILES | Ki [1] [nM] | Ki [2] [nM] | IC50 [3] [nM] | IC50 [4] [nM] | Ki [5] [nM] | IC50 [6] [nM] | IC50 (D(2) dopamine receptor) [nM] | IC50 [7] [nM] | IC50 (D(1A) dopamine receptor) [nM] | IC50 (D(3) dopamine receptor) [nM] | IC50 [8] [nM] | IC50 [9] [nM]
1 | CCCC(C(=O)c1ccc(C(=O)OC)cc1)N1CCCC1 (stereo unspecified) | 1140 | 3650 | 2350 | 154 | 360 | – | – | – | – | – | – | –
2 | CCCC(C(=O)c1ccc(-c2ccco2)cc1)N1CCCC1 (stereo unspecified) | 95 | 3330 | 2180 | 122 | 105 | 93 | – | – | – | – | – | –
3 | CCCC(CN1CCCC1)C(=O)c1ccc(Cl)c(Cl)c1 (stereo unspecified) | > 10000 | 630 | 710 | 2900 | 1530 | – | – | – | – | – | – | –
4 | CCC(C(=O)c1ccc(Cl)c(Cl)c1)N1CCCC1 (stereo unspecified) | 262 | 810 | 441 | – | – | 18.5 | – | – | – | – | – | –
5 | C=CCC(C(=O)c1ccc(Cl)c(Cl)c1)N1CCCC1 (stereo unspecified) | 509 | 1060 | 440 | 18.3 | 39.9 | 24.9 | – | – | – | – | – | –
6 | Cc1ccc(C(=O)C(CC(C)C)N2CCCC2)cc1 (stereo unspecified) | 259 | 2870 | 2040 | 5.9 | 13.7 | 18 | – | – | – | – | – | –
7 | C=CCC(C(=O)c1ccc(C)cc1)N1CCCC1 (stereo unspecified) | 1400 | > 10000 | – | 55 | 90.5 | 88 | – | – | – | – | – | –
8 | CCCC(C(=O)c1ccc(I)cc1)N1CCCC1 (stereo unspecified) | 310 | 301 | 197 | 32 | 81.4 | 46.5 | – | – | – | – | – | –
9 | CCCC(C(=O)c1ccc(C#N)cc1)N1CCCC1 (stereo unspecified) | > 10000 | > 10000 | – | 1000 | 5900 | – | – | – | – | – | – | –
10 | CCCC(CN1CCCC1)C(=O)c1ccc(C)cc1 (stereo unspecified) | > 10000 | 4100 | 4800 | – | > 10000 | – | – | – | – | – | – | –
11 | CCCC(C(=O)c1ccc(O)c(O)c1)N1CCCC1 (stereo unspecified) | 219 | > 10000 | – | 42 | 84 | 7.6 | – | – | – | – | – | –
12 | CCC(CC(=O)c1ccc(C)cc1)N1CCCC1 (stereo unspecified) | > 10000 | > 10000 | – | – | > 10000 | – | > 10000 | > 10000 | > 10000 | > 10000 | > 10000 | > 10000
13 | CCCC(C(=O)c1ccccc1C)N1CCCC1 (stereo unspecified) | 425 | 3720 | 2020 | 63 | 59.7 | 19.7 | > 10000 | > 10000 | > 10000 | > 10000 | > 10000 | > 10000
14 | CCCC(C(=O)c1ccc(Cl)c(Cl)c1)N1CCCC1 (stereo unspecified) | 37.8 | 199 | 600 | 43 | 11.5 | 21 | – | – | – | – | – | –
15 | CCCC(C(=O)c1ccc(CO)cc1)N1CCCC1 (stereo unspecified) | 150 | > 10000 | – | 44.3 | 48.7 | 12.4 | – | – | – | – | – | –
16 | CCCC(C(=O)c1ccc(O)cc1)N1CCCC1 (stereo unspecified) | 1290 | > 10000 | – | 49.7 | 125 | 86.7 | > 10000 | > 10000 | > 10000 | > 10000 | > 10000 | > 10000
17 | CCCC(C(=O)c1ccc(F)cc1)N1CCCC1 (stereo unspecified) | 830 | > 10000 | – | 185 | 82 | 171 | – | – | – | – | – | –
18 | CCCC(C(=O)c1cccc(C)c1)N1CCCC1 (stereo unspecified) | 216 | 5900 | – | 62.9 | 51 | 9.4 | > 10000 | > 10000 | > 10000 | > 10000 | > 10000 | > 10000

Row | SMILES | Ki [1] [nM] | Ki [2] [nM] | IC50 [3] [nM] | IC50 [4] [nM] | Ki [5] [nM] | IC50 [6] [nM] | IC50 (D(2) dopamine receptor) [nM] | IC50 [7] [nM] | IC50 (D(1A) dopamine receptor) [nM] | IC50 (D(3) dopamine receptor) [nM] | IC50 [8] [nM] | IC50 [9] [nM]
19 | CCCC(C(=O)c1ccc(Cl)c(Cl)c1)N1CCCCC1 (stereo unspecified) | 2350 | 2460 | > 10000 | 666 | 144 | 800 | – | – | – | – | – | –
20 | CCCC(C(=O)c1ccc(C(F)(F)F)cc1)N1CCCC1 (stereo unspecified) | > 10000 | 959 | 1030 | – | > 10000 | – | > 10000 | > 10000 | > 10000 | > 10000 | > 10000 | > 10000
21 | CC#Cc1ccc(C(=O)C(CCC)N2CCCC2)cc1 (stereo unspecified) | 69.8 | 6700 | 3300 | 11.8 | 61 | 19.3 | – | – | – | – | – | –
22 | CCCC(C(=O)c1ccc2ccccc2c1)N1CCCC1 (stereo unspecified) | 136 | 33.1 | 46 | 40 | 20.1 | 11.7 | > 10000 | > 10000 | > 10000 | > 10000 | > 10000 | > 10000
23 | CCCCNC(CCC)C(=O)c1ccc(Cl)c(Cl)c1 (stereo unspecified) | 4200 | 5080 | > 10000 | 1190 | 520 | 2520 | – | – | – | – | – | –
24 | CCCC(C(=O)c1ccccc1)N1CCCC1 (stereo unspecified) | 199 | > 10000 | – | 52.3 | 33.7 | 56 | – | – | – | – | – | –
25 | C#CCC(C(=O)c1ccc(C)cc1)N1CCCC1 (stereo unspecified) | 4100 | > 10000 | – | 231 | 2310 | 350 | – | – | – | – | – | –
26 | CCCC(C(=O)c1ccc(-c2cccs2)cc1)N1CCCC1 (stereo unspecified) | 370 | 3320 | 1960 | 539 | 460 | 263 | > 10000 | > 10000 | > 10000 | > 10000 | > 10000 | > 10000
27 | CCC(CC(=O)c1ccc(Cl)c(Cl)c1)N1CCCC1 (stereo unspecified) | > 10000 | 3900 | 1780 | > 10000 | 8440 | – | > 10000 | > 10000 | > 10000 | > 10000 | > 10000 | > 10000
28 | CCCC(C(=O)c1ccc(-c2cccn2C)cc1)N1CCCC1 (stereo unspecified) | > 10000 | > 10000 | – | 5400 | 3850 | – | – | – | – | – | – | –
29 | CCCC(C(=O)c1ccc([N+](=O)[O-])cc1)N1CCCC1 (stereo unspecified) | 2690 | 2460 | 1110 | 1110 | 266 | 531 | – | – | – | – | – | –
30 | CCCC(C(=O)c1ccc(NC(C)=O)cc1)N1CCCC1 (stereo unspecified) | 4000 | > 10000 | – | 67.9 | 30.2 | 317 | > 10000 | > 10000 | > 10000 | > 10000 | > 10000 | > 10000
31 | CCC[C@H](C(=O)c1ccc(C)cc1)N1CCCC1 | > 10000 | > 10000 | – | 1790 | – | – | – | – | – | – | – | –
32 | CCCC(C(=O)c1ccc(OC)c(OC)c1)N1CCCC1 (stereo unspecified) | > 10000 | 7460 | 1540 | – | > 10000 | – | – | – | – | – | – | –
33 | CCCC(C(=O)c1cccc(I)c1)N1CCCC1 (stereo unspecified) | 670 | 1400 | 1070 | 52 | 109 | 81 | – | – | – | – | – | –
34 | CCCC(C(O)c1ccc(C)cc1)N1CCCC1 (mixture of isomers) | > 10000 | > 10000 | – | – | > 10000 | – | – | – | – | – | – | –
35 | CCCC(C(=O)c1ccc(C)cc1)N1CCCC1 (stereo unspecified) [PYROVALERONE] | 195 | 3770 | 2780 | 52 | 21.4 | 28.3 | – | – | – | – | – | –
